Assay results gathered from unrelated publications.
Protocols differ between the studies behind these lines.
CDK13: Cyclin-dependent kinase 13 (CDK13, Homo sapiens, UniProt Q14004)
CDK13 with cyclin K: Cyclin-dependent kinase 13, with cyclin K (CDK13, Homo sapiens, UniProt Q14004)

SMILES	target	test	setting	endpoint	value
Cc1ccc(C(=O)Nc2ccc(CN3CCN(C)CC3)c(C(F)(F)F)c2)cc1C#Cc1cnc2cccnn12	CDK13	enzyme activity, inhibitor	23.5 nM	remaining activity	6.4%
CN1CC(Oc2cnc(C#N)cc2-c2ccn3nc(NC(=O)C4CC4)cc3c2)C1	CDK13 with cyclin K	enzyme activity, inhibitor	1 µM	inhibition	1%
COc1cc(Cl)c(C(=O)N[C@@H](CN[C@H]2CC[C@@H](N)CC2)Cc2ccc(C#N)cc2)cc1-c1ccc(CN[C@H](C)c2ccc(C)cc2)o1	CDK13 with cyclin K	enzyme activity, inhibitor	1 µM	remaining activity	107%
C[C@H](NC(=O)c1cnc2n1[C@](C)(Cc1ccc(C#N)cc1)C(=O)N2c1cc(Cl)c(F)c(Cl)c1)C(=O)NC1(c2ccccn2)CC1	CDK13	cell-free assay, competition with immobilised ligand	1 µM	remaining binding	100%
Nc1ncnc2occ(-c3ccc(NC(=O)Nc4cc(C(F)(F)F)ccc4F)cc3)c12	CDK13	cell-free assay, inhibitor	20 µM	remaining signal	0.1%
Cc1ccc(C(=O)NCc2ccsc2)cc1C#Cc1cn(C(C)C)c2ncnc(N)c12	CDK13 with cyclin K	enzyme activity, inhibitor	1 µM	activity vs control	85%
CN([C@@H]1CCc2c(CC(=O)O)c3cc(S(C)(=O)=O)ccc3n2C1)S(=O)(=O)c1ccc(F)cc1	CDK13	cell-free assay, competition with immobilised ligand	1 µM	remaining binding	86%
CN(C)c1nccc(-c2cnc3ncccn23)n1	CDK13	binding	1 µM	remaining binding	58%
